Laboratory results reported in ChEMBL document CHEMBL1122069, “Double-head haptens. Synthesis of and experimentally induced contact sensitivity to substances containing two unrelated haptens, pyrocatechol and alpha-methylene-gamma-butyrolactone, in the same molecule” (1982).

Assays:
Format in all cases: functional
[1] = species on record: Cavia porcellus; assay: Open epicutaneous test (OET) was conducted using 0.72 M compound deposited on a circular shaved flank of guinea pig sensitized by double […] (3); no reaction
Outline: (§1)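 Guinea pigs sensitized by an injection repeated 4 times on alternate days, followed by 15 days rest before open epicutaneous challenge. Controls received intradermal 1:1 FCA-saline emulsion on alternate days, five injections in all. Irritation thresholds were first set on FCA-injected controls using the elicitation procedure. Read-out was average skin reaction and number of sensitive animals.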

[2] = species on record: Cavia porcellus; assay: Results of Open epicutaneous test (OET) in guinea pigs sensitized by bi […] (3) and expressed as No. of sensitive animals out of 8 animals tested; outline: as §1
[3] = species on record: Cavia porcellus; assay: Open epicutaneous test (OET) was conducted using 0.72 M compound deposited on a circular shaved flank of guinea pig sensitized by mixture of mono […] (18) and (19); erythema on the test area; outline: as §1
[4] = species on record: Cavia porcellus; assay: Open epicutaneous test (OET) was conducted using 0.72 M compound deposited on a circular shaved flank of guinea pig sensitized by mono […] (18); no reaction; outline: as §1
[5] = species on record: Cavia porcellus; assay: Results of Open epicutaneous test (OET) in guinea pigs sensitized by mono […] (19) and expressed as No. of sensitive animals out of 8 animals tested; outline: as §1
[6] = species on record: Cavia porcellus; assay: Open epicutaneous test (OET) was conducted using 0.72 M compound deposited on a circular shaved flank of guinea pig sensitized by mono […] (19); erythema plus swelling going well beyond test area.; outline: as §1
[7] = species on record: Cavia porcellus; assay: Results of Open epicutaneous test (OET) in guinea pigs sensitized by mono […] (18) and expressed as No. of sensitive animals out of 8 animals tested; outline: as §1
[8] = species on record: Cavia porcellus; assay: Results of Open epicutaneous test (OET) in guinea pigs sensitized by mixture of mono […] (18) and (19) and expressed as No. of sensitive animals out of 8 animals tested; outline: as §1
[9] = species on record: Cavia porcellus; assay: Open epicutaneous test (OET) was conducted using 0.72 M compound deposited on a circular shaved flank of guinea pig sensitized by bi […] (3); erythema on the test area; details: in the assay text read “0.072 M” for “0.72 M”; outline: as §1
[10] = species on record: Cavia porcellus; assay: Open epicutaneous test (OET) was conducted using 0.72 M compound deposited on a circular shaved flank of guinea pig sensitized by mono […] (19); no reaction; details: in the assay text read “0.072 M” for “0.72 M”; outline: as §1
[11] = species on record: Cavia porcellus; assay: Open epicutaneous test (OET) was conducted using 0.72 M compound deposited on a circular shaved flank of guinea pig sensitized by mono […] (18); erythema on the test area; outline: as §1

For `C=C1CC(CCCCCCc2cccc(OC)c2OC)OC1=O` (centres undefined), the Average skin reaction [1] was 0, the “No. of sensitive animals” value [2] was 0 and the Average skin reaction [3] was 1.1. For the same compound, the Average skin reaction [4] was 0, the “No. of sensitive animals” value [5] was 8 and the Average skin reaction [6] was 2.6. For the same compound, the “No. of sensitive animals” value [7] was 0 and the “No. of sensitive animals” value [8] was 8.

`CC1CC(CCCCCCc2cccc(O)c2O)OC1=O` (centres undefined) was tested, and the Average skin reaction [9] was 0.8, the Average skin reaction [10] was 0 and the “No. of sensitive animals” value [2] was 6. The Average skin reaction [11] was 1.4, the Average skin reaction [3] was 1.1 and the “No. of sensitive animals” value [5] was 0. The “No. of sensitive animals” value [7] was 7 and the “No. of sensitive animals” value [8] was 8.

`C=C1CC(CCCCCCc2cccc(O)c2O)OC1=O` (centres undefined) was tested, and the Average skin reaction [9] was 0.9, the Average skin reaction [10] was <0.1 and the “No. of sensitive animals” value [2] was 6. The Average skin reaction [3] was 0.9, the Average skin reaction [4] was 0.2 and the “No. of sensitive animals” value [5] was 1. For the same compound, the “No. of sensitive animals” value [7] was 3 and the “No. of sensitive animals” value [8] was 8.
